# Experimental data as given in ChEMBL document CHEMBL4257472, “Antitumor effect of sikokianin C, a selective cystathionine β-synthase inhibitor, against human colon cancer in vitro and in vivo” (Medchemcomm, 2018).
# The source made the active and inactive calls. No cut-off for these calls is given here.
# Tests used:
# [1] = tested on: HT-29; assay: Induction of apoptosis in human HT-29 cells after 24 hrs by Annexin V-FITC/propidium iodide staining based flow cytometry; assay type: functional, cell-based
# Outline: (§1)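 HT29 cells seeded at 5 × 10^5 per well and treated 24 h with 0.5, 1 or 2 μM compound. Cells trypsinized, washed in cold PBS, stained with FITC–Annexin V and PI for 15 min in the dark at room temperature. 10 000 cells analysed by flow cytometry. Annexin V-positive percentage reported as mean ± SD of three independent experiments.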
# [2] = target: T1, Cystathionine beta-synthase (Homo sapiens, UniProt P35520); assay: Inhibition of full-length GST-fused human CBS assessed as reduction in H2S production using 20 mM […] as substrate preincubated for 3 mins followed by substrate addition
# T1 sequence (P35520 whole entry): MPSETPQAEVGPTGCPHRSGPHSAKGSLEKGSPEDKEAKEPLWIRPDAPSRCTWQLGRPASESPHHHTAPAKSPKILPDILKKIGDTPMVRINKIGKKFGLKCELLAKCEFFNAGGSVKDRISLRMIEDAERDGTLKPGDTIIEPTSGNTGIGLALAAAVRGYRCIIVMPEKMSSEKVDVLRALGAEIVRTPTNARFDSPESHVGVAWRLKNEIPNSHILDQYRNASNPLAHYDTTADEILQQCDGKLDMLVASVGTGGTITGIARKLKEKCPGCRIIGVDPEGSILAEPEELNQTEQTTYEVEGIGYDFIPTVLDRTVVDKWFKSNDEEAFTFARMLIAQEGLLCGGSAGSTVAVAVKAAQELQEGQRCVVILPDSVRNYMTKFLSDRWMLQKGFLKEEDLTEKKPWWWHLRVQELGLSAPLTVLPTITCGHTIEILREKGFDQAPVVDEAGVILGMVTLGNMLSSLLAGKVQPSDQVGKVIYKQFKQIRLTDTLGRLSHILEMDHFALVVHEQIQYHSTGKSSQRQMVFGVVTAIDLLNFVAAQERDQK
# Outline: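 Same lead sulfide H2S assay on purified human wild-type CBS (5 μg, 50 mM HEPES pH 7.4, 5% DMSO, 0.4 mM lead nitrate, 37 °C), with cysteine raised to 20 mM and homocysteine kept at 2 mM. Lead sulfide read at 390 nm.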
# [3] = target: Cystathionine beta-synthase (Homo sapiens, UniProt P35520, Y223A); assay: Inhibition of human CBS Y223A mutant assessed as reduction in H2S production using 2 mM […] as substrate preincubated for 3 mins followed by substrate addition
# Chain of Cystathionine beta-synthase (Homo sapiens, UniProt P35520, Y223A) (P35520 whole entry Y223A): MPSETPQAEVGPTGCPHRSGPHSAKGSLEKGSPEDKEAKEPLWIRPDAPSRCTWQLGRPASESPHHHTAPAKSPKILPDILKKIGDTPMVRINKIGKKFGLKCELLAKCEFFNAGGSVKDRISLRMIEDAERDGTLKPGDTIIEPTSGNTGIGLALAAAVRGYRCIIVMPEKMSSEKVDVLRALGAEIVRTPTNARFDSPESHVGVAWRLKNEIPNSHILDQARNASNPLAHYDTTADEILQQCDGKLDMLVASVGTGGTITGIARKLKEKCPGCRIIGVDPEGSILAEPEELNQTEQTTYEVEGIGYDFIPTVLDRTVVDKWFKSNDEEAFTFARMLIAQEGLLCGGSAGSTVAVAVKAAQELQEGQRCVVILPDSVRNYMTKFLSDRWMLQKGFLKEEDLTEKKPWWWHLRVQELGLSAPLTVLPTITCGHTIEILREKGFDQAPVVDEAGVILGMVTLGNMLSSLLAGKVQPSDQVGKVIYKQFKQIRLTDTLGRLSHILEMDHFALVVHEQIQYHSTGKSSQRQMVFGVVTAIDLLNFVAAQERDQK
# Outline: (§2)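 Lead sulfide H2S assay on purified human CBS (5 μg, wild-type or alanine mutant) in 200 μL of 50 mM HEPES pH 7.4 with 5% DMSO and 0.4 mM lead nitrate. Enzyme and 2 mM homocysteine preincubated 3 min at 37 °C, then 2 mM cysteine added. Lead sulfide read at 390 nm (ε 5500 M−1 cm−1). Activity is relative to a DMSO control, mean ± SD (n = 3). The detergent test included 0.01% Triton X-100.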
# [4] = target: T2, Cystathionine beta-synthase (Homo sapiens) (UniProt P35520); assay: Competitive inhibition of full-length GST-fused human CBS up to 10 uM using […] as substrate by Lineweaver-burk plot analysis
# T2 sequence (whole entry): T1 sequence (P35520 whole entry)
# [5] = target: Cystathionine beta-synthase (Homo sapiens, UniProt P35520, Y308A); assay: Inhibition of human CBS Y308A mutant assessed as reduction in H2S production using 2 mM […] as substrate preincubated for 3 mins followed by substrate addition; outline: as §2
# Chain of Cystathionine beta-synthase (Homo sapiens, UniProt P35520, Y308A) (P35520 whole entry Y308A): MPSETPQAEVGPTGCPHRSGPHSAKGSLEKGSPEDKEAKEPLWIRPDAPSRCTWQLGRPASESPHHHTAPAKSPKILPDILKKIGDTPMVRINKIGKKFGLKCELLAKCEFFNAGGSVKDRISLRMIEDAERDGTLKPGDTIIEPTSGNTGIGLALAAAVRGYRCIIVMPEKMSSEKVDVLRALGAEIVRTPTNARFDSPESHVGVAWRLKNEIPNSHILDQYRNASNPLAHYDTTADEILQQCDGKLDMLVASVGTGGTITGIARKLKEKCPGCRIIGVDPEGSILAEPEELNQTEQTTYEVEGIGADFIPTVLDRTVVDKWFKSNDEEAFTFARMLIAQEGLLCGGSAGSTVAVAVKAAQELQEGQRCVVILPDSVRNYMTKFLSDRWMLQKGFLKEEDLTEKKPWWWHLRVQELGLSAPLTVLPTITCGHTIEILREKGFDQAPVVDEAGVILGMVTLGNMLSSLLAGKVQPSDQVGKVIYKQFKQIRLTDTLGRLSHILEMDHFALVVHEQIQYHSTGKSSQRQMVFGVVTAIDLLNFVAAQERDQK
# [6] = target: Cystathionine beta-synthase (Homo sapiens, UniProt P35520, T193A); assay: Inhibition of human CBS T193A mutant assessed as reduction in H2S production using […] as substrate preincubated for 3 mins followed by substrate addition; outline: as §2
# Chain of Cystathionine beta-synthase (Homo sapiens, UniProt P35520, T193A) (P35520 whole entry T193A): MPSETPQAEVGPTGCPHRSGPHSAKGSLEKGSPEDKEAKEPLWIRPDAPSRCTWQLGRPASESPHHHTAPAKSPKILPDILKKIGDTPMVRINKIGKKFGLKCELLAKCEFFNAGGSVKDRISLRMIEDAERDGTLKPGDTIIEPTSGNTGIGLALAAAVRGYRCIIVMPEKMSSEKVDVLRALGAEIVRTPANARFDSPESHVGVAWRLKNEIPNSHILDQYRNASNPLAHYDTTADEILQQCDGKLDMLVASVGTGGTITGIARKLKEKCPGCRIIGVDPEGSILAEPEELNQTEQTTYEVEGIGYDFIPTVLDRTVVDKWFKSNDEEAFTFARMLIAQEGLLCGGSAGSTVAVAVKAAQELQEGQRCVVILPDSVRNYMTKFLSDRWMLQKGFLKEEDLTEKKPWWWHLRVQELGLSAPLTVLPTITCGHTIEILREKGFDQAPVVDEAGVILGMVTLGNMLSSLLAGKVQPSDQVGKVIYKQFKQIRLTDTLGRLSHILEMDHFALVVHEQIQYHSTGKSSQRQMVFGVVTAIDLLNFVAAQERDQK
# [7] = tested on: HT-29; assay: Antiproliferative activity against human HT-29 cells harboring CBS SiRNA after 24 hrs by CCK8 assay; assay type: functional, cell-based; conditions: HT-29, 24 h
# Outline: (§3)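 HT29 cells grown in DMEM with 10% FBS and 1% penicillin–streptomycin, 37 °C, 5% CO2. Seeded at 1 × 10^4 cells/well, cultured 24 h, then exposed to varying compound concentrations for 24 h. CCK-8 added for 2 h at 37 °C and OD450 read. Viability expressed as % of untreated medium control. IC50 fitted from means ± SD (n = 4). Knockdown cells were transfected with CBS siRNA for 48 h beforehand.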
# [8] = target: T1, Cystathionine beta-synthase; assay: Inhibition of full-length GST-fused human CBS assessed as reduction in H2S production using 2 mM […] as substrate preincubated for 3 mins followed by substrate addition; outline: as §2
# [9] = Selectivity ratio of IC50 for human HT-29 cells harboring CBS SiRNA to IC50 for human HT-29 cells; assay type: functional
# [10] = target: T1, Cystathionine beta-synthase; assay: Inhibition of full-length GST-fused human CBS assessed as reduction in H2S production using […] as substrate preincubated for 3 mins followed by substrate addition measured in presence of Triton X-100; outline: as §2
# [11] = tested on: HT-29; assay: Induction of apoptosis in human HT-29 cells at 0.5 uM after 24 hrs by Annexin V-FITC/propidium iodide staining based flow cytometry relative to control; assay type: functional; outline: as §1
# [12] = target: Cystathionine beta-synthase (Homo sapiens, UniProt P35520, H203A); assay: Inhibition of human CBS H203A mutant assessed as reduction in H2S production using […] preincubated for 3 mins followed by substrate addition; outline: as §2
# Chain of Cystathionine beta-synthase (Homo sapiens, UniProt P35520, H203A) (P35520 whole entry H203A): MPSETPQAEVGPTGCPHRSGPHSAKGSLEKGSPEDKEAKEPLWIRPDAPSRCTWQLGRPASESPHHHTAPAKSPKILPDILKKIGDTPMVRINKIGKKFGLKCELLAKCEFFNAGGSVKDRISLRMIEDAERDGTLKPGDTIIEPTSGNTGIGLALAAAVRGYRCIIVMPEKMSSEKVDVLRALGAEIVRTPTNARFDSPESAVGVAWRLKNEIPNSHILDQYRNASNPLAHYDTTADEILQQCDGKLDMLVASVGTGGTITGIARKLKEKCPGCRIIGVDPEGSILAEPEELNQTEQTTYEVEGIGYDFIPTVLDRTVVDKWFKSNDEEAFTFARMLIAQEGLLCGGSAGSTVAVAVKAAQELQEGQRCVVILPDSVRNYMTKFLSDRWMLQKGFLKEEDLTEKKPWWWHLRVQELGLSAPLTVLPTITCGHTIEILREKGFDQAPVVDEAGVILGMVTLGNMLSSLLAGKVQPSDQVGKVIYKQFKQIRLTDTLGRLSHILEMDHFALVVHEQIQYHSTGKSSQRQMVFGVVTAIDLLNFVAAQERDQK
# [13] = target: Cystathionine beta-synthase (Homo sapiens, UniProt P35520, N194A); assay: Inhibition of human CBS N194A mutant assessed as reduction in H2S production using 2 mM […] as substrate preincubated for 3 mins followed by substrate addition; outline: as §2
# Chain of Cystathionine beta-synthase (Homo sapiens, UniProt P35520, N194A) (P35520 whole entry N194A): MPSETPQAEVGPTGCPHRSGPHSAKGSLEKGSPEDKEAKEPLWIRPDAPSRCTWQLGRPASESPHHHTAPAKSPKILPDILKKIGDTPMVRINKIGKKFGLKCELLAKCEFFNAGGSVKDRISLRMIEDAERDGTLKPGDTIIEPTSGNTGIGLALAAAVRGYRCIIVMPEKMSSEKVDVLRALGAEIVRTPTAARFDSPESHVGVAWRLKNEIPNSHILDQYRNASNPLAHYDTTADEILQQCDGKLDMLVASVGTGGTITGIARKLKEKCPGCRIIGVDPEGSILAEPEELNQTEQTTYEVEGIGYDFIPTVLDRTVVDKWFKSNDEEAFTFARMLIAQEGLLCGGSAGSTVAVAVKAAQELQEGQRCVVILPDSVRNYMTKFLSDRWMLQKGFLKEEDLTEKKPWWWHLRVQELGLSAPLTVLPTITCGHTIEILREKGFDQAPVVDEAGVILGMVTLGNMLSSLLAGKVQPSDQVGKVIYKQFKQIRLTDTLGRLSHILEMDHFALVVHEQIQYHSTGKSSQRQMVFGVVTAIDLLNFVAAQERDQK
# [14] = tested on: HT-29; assay: Antitumor activity against human HT-29 cells xenografted in sc dosed BALB/c nude mouse assessed as tumor growth inhibition administered once daily for 6 days followed by 1 day interval and subsequent dosing for 6 days; assay type: functional, organism-based
# Outline: (§4)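 Male BALB/c nude mice, five weeks old, given s.c. HT29 cells (100 μL of 1 × 10^7 cells/mL) in the right armpit. Randomized when tumours reached about 100 mm3. Daily s.c. dosing at 3 or 10 mg/kg/d, vehicle 1% DMSO with 0.5% carboxymethylcellulose in PBS, 6 d on and 1 d off, 12 treatments in total, n = 6. Tumour volume by calipers (0.5 × L × W²) and body weight monitored. Tumours excised and weighed on day 28.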
# [15] = tested on: HT-29; assay: Antiproliferative activity against human HT-29 cells after 24 hrs by CCK8 assay; assay type: functional, cell-based; conditions: HT-29, 24 h; outline: as §3
# [16] = tested on: Mus musculus; assay: Toxicity in BALB/c nude mouse xenografted with human HT-29 cells assessed as effect on body weight at 3 to 10 mg/kg, sc administered once daily for 6 days followed by 1 day interval and subsequent dosing for 6 days; assay type: organism-based; conditions: in vivo; outline: as §4
# [17] = tested on: HT-29; assay: Induction of apoptosis in human HT-29 cells at 1 uM after 24 hrs by Annexin V-FITC/propidium iodide staining based flow cytometry relative to control; assay type: functional; outline: as §1
# [18] = organism: Homo sapiens; assay: Selectivity ratio of IC50 for human CBS Y308A mutant to IC50 for full-length GST-fused human CBS
# [19] = tested on: HT-29; assay: Induction of apoptosis in human HT-29 cells at 2 uM after 24 hrs by Annexin V-FITC/propidium iodide staining based flow cytometry relative to control; assay type: functional; outline: as §1
# [20] = organism: Homo sapiens; assay: Selectivity ratio of IC50 for human CBS H203A mutant to IC50 for full-length GST-fused human CBS
# [21] = tested on: HT-29; assay: Antitumor activity against human HT-29 cells xenografted in BALB/c nude mouse assessed as reduction in tumor weight at 10 mg/kg, sc administered once daily for 6 days followed by 1 day interval and subsequent dosing for 6 days relative to control; assay type: functional; parameters: scale not given: the % may be the effect or the level left; outline: as §4
# [22] = tested on: HT-29; assay: Antitumor activity against human HT-29 cells xenografted in BALB/c nude mouse assessed as tumor growth inhibition at 10 mg/kg, sc administered once daily for 6 days followed by 1 day interval and subsequent dosing for 6 days; assay type: functional, organism-based; outline: as §4
# [23] = target: T2, Cystathionine beta-synthase (Homo sapiens); assay: Non-competitive inhibition of full-length GST-fused human CBS using […] as substrate by Lineweaver-burk plot analysis
# [24] = tested on: Mus musculus; assay: Toxicity in BALB/c nude mouse xenografted with human HT-29 cells assessed as effect on body weight at 10 mg/kg, sc administered once daily for 6 days followed by 1 day interval and subsequent dosing for 6 days; assay type: organism-based; conditions: in vivo; outline: as §4
smiles,measurement,setting,value
COc1ccc([C@H]2Oc3cc(O)cc(O)c3C(=O)[C@@H]2[C@H]2C(=O)c3c(O)cc(O)cc3O[C@@H]2c2ccc(O)cc2)cc1 [SIKOKIANIN C],Activity,[1],Dose-dependent effect
same,IC50,[2],5.5 µM
same,IC50,[3],16.9 µM
same,inhibition,[4],Active
same,IC50,[5],24 µM
same,IC50,[6],11.2 µM
same,IC50,[7],4.7 µM
same,IC50,[8],0.9 µM
same,Ratio IC50,[9],3
same,IC50,[10],1.4 µM
same,Activity,[11],17.1%
same,IC50,[12],43 µM
same,IC50,[13],18.7 µM
same,Activity,[14],Dose-dependent effect
same,IC50,[15],1.6 µM
same,Activity,[16],Non-Toxic
same,Activity,[17],22%
same,Ratio IC50,[18],27
same,Activity,[19],31.5%
same,Ratio IC50,[20],48
same,Activity,[21],46%
NOCC(=O)O [CARBOXYMETHOXYLAMINE],IC50,[7],287 µM
same,IC50,[8],7.5 µM
same,TGI,[22],Active
same,inhibition,[23],Active
same,IC50,[15],159 µM
same,Activity,[24],Non-Toxic
same,Activity,[21],44%
